Hits are enriched below; roughly 1.4% of the tested compounds scored in any of these assays.
Furin inh = inhibitors of human furin; purified furin, fluorogenic substrate cleavage; 220,000 compounds, 0.061% hits; P09958; inhibition, % at 20 µM or 30 µM; in the data active = inhibition above about 25%
thrombin 1536 = inhibitors of human thrombin; inhibition, % at 5 µM; 220,000 compounds, 0.26% hits; alpha-thrombin, Boc-VPR-AMC fluorogenic substrate cleavage; P00734;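 active = inhibition at or above 40%; inactive = inhibition below 40%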;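 note: 0% = enzyme with no compound and 100% = wells without enzyme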
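System – human alpha-thrombin · Medium – pH 7.5 Tris (50 mM) with NaCl 150 mM, Tween 20 0.05% · Compound – single-point dosing at 5 µM, 0.2% DMSO · Incubation – enzyme reaction carried out at room temperature · Technique – fluorescence of released AMC, ex 355 nm, em 460 nm · Read-out basis – % inhibition of thrombin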
m-calpain inh = inhibitors of pig calpain II; purified calpain II, fluorogenic peptide substrate, 30 min; inhibition, % at 16 µM; 220,000 compounds, 0.37% hits; AID 1236;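 active = inhibition above about 50%, limit read from the data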
FXIIa inh = factor XIIa (human) inhibition; purified FXIIa, Boc-QGR-AMC fluorogenic substrate, 2 h; AID 800; inhibition, % at 5 µM; 220,000 compounds, 0.3% hits; P00748; in the data active = inhibition above about 40%;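 note: 0% = enzyme with no compound and 100% = blank without enzyme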
Target sequence (P00748 20-372 limits assumed): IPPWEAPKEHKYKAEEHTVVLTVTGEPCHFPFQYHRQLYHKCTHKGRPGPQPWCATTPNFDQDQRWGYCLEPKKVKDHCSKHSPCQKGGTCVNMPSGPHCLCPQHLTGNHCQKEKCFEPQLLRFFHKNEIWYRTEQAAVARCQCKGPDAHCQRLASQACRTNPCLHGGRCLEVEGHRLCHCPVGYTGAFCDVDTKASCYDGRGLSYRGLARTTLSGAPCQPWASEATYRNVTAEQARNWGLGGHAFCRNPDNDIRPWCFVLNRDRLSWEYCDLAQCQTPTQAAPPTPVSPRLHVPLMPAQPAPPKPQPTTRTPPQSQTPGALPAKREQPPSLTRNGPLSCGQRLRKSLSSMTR
Target sequence (P00748 373-615 limits assumed): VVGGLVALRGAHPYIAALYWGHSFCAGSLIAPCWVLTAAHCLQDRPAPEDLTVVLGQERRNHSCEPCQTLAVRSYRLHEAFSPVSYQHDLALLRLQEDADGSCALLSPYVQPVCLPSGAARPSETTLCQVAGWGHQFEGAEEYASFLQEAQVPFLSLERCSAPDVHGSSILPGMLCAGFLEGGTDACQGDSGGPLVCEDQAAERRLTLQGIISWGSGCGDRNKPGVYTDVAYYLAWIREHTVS
hK5 inh = blocks human kallikrein 5 protease activity; Q9Y337; recombinant hK5, fluorogenic AMC substrate cleavage; inhibition, % at 5 µM; 210,000 compounds, 0.59% hits; AID 873;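 active = inhibition of 40% or more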;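 note: 0% = enzyme controls without compound and 100% = no-enzyme blanks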
FXIa inh 1536 = blocks human coagulation factor XIa protease activity; P03951; purified FXIa, Boc-Glu-Ala-Arg-AMC fluorogenic substrate; inhibition, % at 5 µM; 220,000 compounds, 0.14% hits;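 active = inhibition of at least 40%; inactive = inhibition below 40%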;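 note: fluorescence of freed AMC excited at 355 nm; 0% = enzyme without compound and 100% = no enzyme blank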
* = called active by the depositor; i = inactive; · = no result given.

SMILES	Furin inh	thrombin 1536	m-calpain inh	FXIIa inh	hK5 inh	FXIa inh 1536
COC(=O)c1sc(N2C(=O)C(O)=C(C(=O)c3ccc(C)o3)C2c2ccc(F)cc2)nc1C (centres undefined)	-12.3	20.1	-100.1	6.2	51.1*	22.9
CC(C)(C)c1ccc(C(=O)c2c[nH]c(C(=O)NCCCn3ccnc3)c2)cc1	-9.5	-1.3	-5.5	-2.9	-4.8	-3.9
COC(=O)COc1ccc(S(=O)(=O)NCCC2=CCCCC2)cc1	-20.7	5.8	44.8	5.4	-13.7	-4.9
O=C(Nc1nnc(SCC(=O)N2CCOCC2)s1)c1ccccc1	-1.0	-5.5	-7.8	1.9	-15.3	4.3
COc1ccc2nc(CC(C)(C)CC(=O)O)c[n+]([O-])c2c1	-23.3	14.0	-297.4	4.3	29.5	0.4
CCNc1nc(SC(C)C(=O)OC)nc(N2CCOCC2)n1 (centres undefined)	-10.5	-1.0	14.7	-1.6	115.4*	-4.7
CC(C)Cn1c(N)c(C(=O)COC(=O)c2cnc(Cl)c(Cl)c2)c(=O)n(C)c1=O	-17.0	0.5	63.0*	3.4	-3.2	-7.2
CCOc1ccc(NC(=O)CSC2=NCCN2)cc1	-13.7	4.7	20.3	13.1	47.3*	10.0
Cc1c(C(=O)NCCc2ccc(S(N)(=O)=O)cc2)cccc1[N+](=O)[O-]	-22.2	·	4.9	4.1	-3.7	1.9
O=C(NNc1cc(N2CCOCC2)nc(N2CCOCC2)n1)c1ccc([N+](=O)[O-])cc1	-0.9	2.5	28.2	22.2	68.3*	30.6
O=C(O)CCCNC(=O)/C(=C\C=C\c1ccccc1)NC(=O)c1ccccc1Cl	-9.1	-6.6	17.1	7.7	-3.2	-2.4
Cc1ccsc1CNn1cnnc1SCc1ccc(Cl)cc1	-14.1	0.6	9.0	14.1	-4.9	7.5
COC(=O)CCC(=O)OC1(C)C(=O)C=C2C=C(C3CC3)N(CC(C)C)C=C2C1=O (centres undefined)	8.7	-0.8	-7.6	4.1	-1.3	-0.3
Cc1ccccc1NC(=O)c1cccc2nc3ccccc3nc12	-33.3	0.9	-2.2	44.2*	14.3	13.2
Cc1sc(NC(=S)NC(=O)c2cccs2)nc1-c1ccc(C(C)C)cc1	-11.5	6.6	62.4*	-1.4	-12.8	0.7
CCOC(=O)CCc1c(C)nc2cc(-c3ccccc3OC)[nH]n2c1=O	-17.1	-0.3	-75.5	-4.3	0.6	5.5
CC1=C(C(=O)OCC2CCCO2)C(c2ccc(C)o2)C2=C(CC(c3ccc(F)cc3)CC2=O)N1 (centres undefined)	-15.1	2.9	13.9	51.4*	-10.3	36.0
CCn1c(SCC(=O)N2CCN(c3ccccc3)CC2)nnc1-c1cc2cc(Cl)ccc2o1	-17.6	15.9	12.8	46.6*	0.4	18.2
CCOC(=O)Cn1nnnc1CN(Cc1ccc(OC)cc1)Cc1cc2cc(C)cc(C)c2[nH]c1=O	-11.0	0.5	-8.7	10.5	-0.4	-8.7
CCOCCCNC(=O)C1CCC(CNS(=O)(=O)c2ccc(Cl)cc2)CC1 (centres undefined)	-26.0	-4.8	53.8*	3.0	-24.3	-13.0
COc1ccc(S(=O)(=O)NCc2c(-c3ccccc3)noc2C)c(OC)c1	-5.4	10.3	8.3	29.2	30.8	58.8*
OC1(C#CCN2CCCC2)c2ccccc2-c2ccccc21	-11.7	0.5	4.8	2.7	-9.5	4.5
COc1ccc(-c2nc(CCNC(=O)c3ccco3)cs2)cc1OC	-8.5	3.6	-51.1	13.6	-2.9	1.8
COc1ccc(OC)c(-n2c(-c3ccc(O)cc3O)n[nH]c2=S)c1	-12.6	-3.3	1.4	4.5	0.2	3.9
CC1=C(C(=O)OCC2CCCO2)C(c2ccncc2)C2=C(CCCC2=O)N1 (centres undefined)	-10.4	1.7	-241.0	15.6	3.8	4.7
SMILES	Furin inh	thrombin 1536	m-calpain inh	FXIIa inh	hK5 inh	FXIa inh 1536
COc1cc(NC(=O)c2ccc([N+](=O)[O-])cc2)c(OC)cc1NC(=O)CC(C)C	-16.8	2.7	-14.1	4.5	-13.8	-6.2
Cc1ccc(Nc2nc(COC(=O)C3CC3)cs2)cc1	-20.0	2.2	-11.2	0.2	-18.2	-3.3
CCOP(=O)(OCC)C(Nc1cccc(C(F)(F)F)c1)c1ccc(F)cc1 (centres undefined)	-16.6	-6.6	-2.6	7.6	-23.9	-3.3
COc1cc(NS(=O)(=O)c2ccc(NC(C)=O)cc2)ncn1	-25.8	-1.2	-0.5	13.9	-6.9	5.9
Cc1ccc(S(=O)(=O)N(C)c2ccc(C)c([N+](=O)[O-])c2)cc1	-16.6	-2.3	50.3*	9.2	2.7	5.2
O=C(COC(=O)CCC(=O)c1cccs1)Nc1ccccc1[N+](=O)[O-]	-25.0	41.6*	0.3	2.7	6.2	-1.5
CCOC(=O)c1ccc(NC(=O)Nc2ncccc2C)cc1	-24.0	-3.1	51.1*	4.7	-1.6	-2.9
Cc1nc2c(cc1C(=O)N/N=C/c1ccc(O)c(O)c1)c(=O)n(C)c(=O)n2C	-19.8	-7.5	-3.5	5.2	-7.5	1.3
CCOc1cc(C2NC(=O)NC(O)(C(F)(F)F)C2C(=O)c2ccc(Cl)cc2)ccc1O (centres undefined)	-11.5	54.4*	12.6	27.1	28.1	7.6
Nc1nc(CSC(=S)N2CCCCC2)nc(Nc2ccccc2)n1	-16.5	-24.4	7.2	2.1	66.8*	-6.6
OCCC1CN(Cc2nc3c(s2)CCCC3)CCN1Cc1ccccc1 (centres undefined)	-17.5	-8.1	-10.5	1.4	-4.6	-5.8
COc1ccc(S(=O)(=O)NCCC(=O)NCc2ccc(F)cc2)cc1	28.9*	-0.8	2.4	-2.3	-13.8	-4.5
O=C(Cn1nnc(-c2cccc(C(F)(F)F)c2)n1)N1CCOCC1	-19.2	33.1	15.5	16.6	50.9*	23.5
COc1ccc(C2C(=O)c3ccccc3C2=O)cc1	-10.8	-5.9	-1.5	11.8	-9.8	2.4
CCn1cc(C(=O)NCc2ccco2)c(=O)c2cc(S(=O)(=O)N3CCCC3)ccc21	-23.3	83.1*	24.7	9.7	0.9	3.4
Cc1cccc(Cn2c(=O)n(Cc3ccco3)c(=O)c3ccccc32)c1	-10.1	-2.0	54.7*	6.0	4.0	-1.8
O=C(CCn1c(=O)c2ccccc2n(CC(=O)NC2CCCC2)c1=O)NCc1ccco1	-20.1	3.1	-7.7	24.2	-9.1	14.1
Cn1c(Cc2ccccc2)nnc1SCC(=O)Nc1ccc2c(c1)OCCO2	-21.1	-1.6	13.7	3.7	-6.9	-15.0
C/C(=N\NC(=O)CCn1nnc2ccccc21)c1cccs1	-2.2	23.7	8.8	43.3*	19.4	11.2
CCOc1ccc(C(=O)n2cnnc2N)cc1	-14.1	-3.2	-7.5	37.8	41.4*	6.6
CCOC(=O)C(=O)Nc1nc(-c2ccccc2)c(-c2ccccc2)o1	17.4	-7.1	-7.0	-0.6	-4.0	-0.1
O=C1C=C(NCc2ccc(Cl)cc2)CCC1	-13.5	14.2	32.5	22.9	49.7*	5.5
CCc1ccc(S(=O)(=O)ON2C(=O)c3ccccc3C2=O)cc1	-14.5	60.0*	-35.0	14.8	1.4	21.6
